Reference: ChEMBL document CHEMBL4049421, “Design, Synthesis, and Pharmacological Characterization of N-(4-(2 (6,7-Dimethoxy-3,4-dihydroisoquinolin-2(1H)yl)ethyl)phenyl)quinazolin-4-amine Derivatives: Novel Inhibitors Reversing P-Glycoprotein-Mediated Multidrug Resistance” (J Med Chem, 2017)
Calls of active or inactive are those of the source. No cut-off for these calls is given here.

Tests used:
[1] = Cytotoxicity against human K562 cells assessed as cell viability at 1.0 uM after 48 hrs by MTT assay (reference value: >99%); assay type: cell-based; conditions: read-out: Activity
[2] = Cytotoxicity against human K562/A02 cells assessed as cell viability at 1.0 uM after 48 hrs by MTT assay (reference value: >99%); assay type: cell-based; conditions: read-out: Activity
[3] = organism: Homo sapiens; assay: Inhibition of P-gp in human K562/A02 cells assessed as potentiation of doxorubicin-induced cytotoxicity by measuring fold reduction in doxorubicin IC50 at 1.0 uM after 48 hrs by MTT assay relative to doxorubicin alone; assay type: cell-based
Summary of the method: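 K562/A02 cells (1×10^4 cells per well) were exposed to a DOX concentration series, alone or with modulator at 1.0 μM, for 48 h. Viability was read by MTT at 490 nm. Reversal fold = DOX IC50 without inhibitor / DOX IC50 with inhibitor, mean ± SD of three tests.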

[4] = Cytotoxicity against human K562/A02 cells assessed as cell viability at 5.0 uM after 48 hrs by MTT assay (reference value: >99%); assay type: cell-based; conditions: read-out: Activity
[5] = test system: Rattus norvegicus; assay: Effect on plasma concentration of doxorubicin in Sprague-Dawley rat at 5 mg/kg, iv co-administered with doxorubicin measured after 8 hrs by LC-MS/MS analysis; assay type: ADME, organism-based; conditions: in vivo
Summary of the method: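 Male SD rats received DOX 10 mg/kg i.v. alone or with modulator 5 mg/kg i.v. Orbital blood was taken at 5 min to 8 h. Plasma DOX was measured by LC-MS/MS with DNR (0.5 μg/mL) as internal standard. Mean ± SD, n = 3.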

[6] = organism: Homo sapiens; conditions: 5 uM
[7] = organism: Homo sapiens; conditions: 5 uM; remark: listed apart in the source
[8] = organism: Homo sapiens; conditions: 5.0 uM
[9] = in vitro; conditions: human, K562 cells
[10] = Inhibition of CYP3A4 in rat liver microsomes assessed as decrease in 6beta-OH testosterone levels using testosterone as substrate by HPLC analysis; assay type: ADME
Summary of the method: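 Rat liver microsomes were isolated by differential centrifugation, with protein measured by Bradford assay. They were incubated with testosterone, without or with inhibitor at 2.5, 5.0, 10.0, 20.0 and 40.0 μM; ketoconazole was the reference inhibitor. 6β-OH testosterone was quantified by C18 reverse-phase HPLC (water/acetonitrile gradient, 35 °C, 1.0 mL/min, UV 254 nm). Mean ± SD, three independent experiments.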

[11] = organism: Homo sapiens; assay: Inhibition of P-gp in human K562/A02 cells assessed as accumulation of doxorubicin at 0.1 uM to 5.0 uM after 150 mins by fluorescence spectrophotometric analysis; assay type: cell-based
Summary of the method: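 K562/A02 cells (4×10^5) were incubated 150 min at 37 °C with 20.0 μM DOX plus modulator at various concentrations, with 0.1% DMSO as negative control. Cells were washed with cold PBS and lysed in HCl/Triton X-100/isopropanol. DOX fluorescence was read at ex 460 / em 587 nm. Mean ± SD, n = 3.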

[12] = organism: Homo sapiens; assay: Inhibition of P-gp mediated efflux in human K562/A02 cells assessed as intracellular Rh123 accumulation at 1.0 uM measure up to 90 mins by flow cytometric analysis; assay type: cell-based
Summary of the method: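 K562/A02 cells were loaded with 5 μM Rh123 for 90 min at 37 °C and washed three times. They were then incubated with or without modulator at 37 °C for 5, 10, 25, 30, 60 and 90 min. Retained Rh123 MFI per 10000 cells was measured by flow cytometry. 0.1% DMSO negative control, n = 3.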

[13] = organism: Homo sapiens; assay: Inhibition of ATPase activity in human P-gp membrane fraction at 0.5 uM in presence of ATP after 1 hr by luciferase […]; assay type: cell membranes
Summary of the method: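 Human P-gp membrane fraction (~25 μg) was incubated with compound at 0.5, 5.0 or 50.0 μM in 0.5% DMSO, with a 100 μM sodium vanadate reference. Reaction was started with 5.0 mM MgATP, 1 h at 37 °C. Remaining ATP was read by luciferase luminescence after 20 min at room temperature, relative to vanadate. n = 3.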

[14] = test system: K562; assay: Cytotoxicity against human K562 cells assessed as reduction in cell viability after 48 hrs by MTT assay; assay type: functional, cell-based; conditions: K562, 48 h
Summary of the method: (§1)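 MTT assay on HUVEC, K562 or K562/A02 cells seeded at 1×10^4 cells per well, using serial compound concentrations. Formazan was dissolved in DMSO and read at 490 nm. IC50 was obtained from log dose–response curves, mean ± SD of three independent tests.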

[15] = test system: K562/A02; assay: Cytotoxicity against human K562/A02 cells assessed as reduction in cell viability after 48 hrs by MTT assay; assay type: functional, cell-based; conditions: K562/A02, 48 h; summary of the method: as §1
[16] = test system: HUVEC; assay: Cytotoxicity against HUVEC assessed as reduction in cell viability after 48 hrs by MTT assay; assay type: cell-based; conditions: Homo sapiens; summary of the method: as §1
[17] = Selective ratio of IC50 for human K562/A02 cells to IC50 for human K562 cells; assay type: functional
[18] = test system: K562; assay: Antiproliferative activity against human K562 cells assessed as cell viability at 5.0 uM after 48 hrs by MTT assay (reference value: >99%); assay type: functional; conditions: K562, 48 h, read-out: Activity
[19] = test system: K562/A02; assay: Antiproliferative activity against human K562/A02 cells assessed as cell viability at 5.0 uM after 48 hrs by MTT assay (reference value: >99%); assay type: functional; conditions: K562/A02, 48 h, read-out: Activity
[20] = Elimination half life in Sprague-Dawley rat at 10 mg/kg, iv by LC-MS/MS analysis; assay type: ADME, organism-based; conditions: in vivo, read-out: beta t1/2 (converted)

Row | Structure (SMILES) | viability at 48 h, 1 µM [1] [%] | viability at 48 h, 1 µM [2] [%] | fold change (FC) [3] | other results
1 | COc1cc2c(cc1OC)CN(CCc1ccc(Nc3nc(-c4ccccc4OC)nc4ccccc34)cc1)CC2 | > 99 | > 99 | 10.9 | 
2 | COc1cc2c(cc1OC)CN(CCc1ccc(Nc3nc(-c4ccc5ccccc5n4)nc4ccccc34)cc1)CC2 | > 99 | 92.1 | 2.6 | 
3 | COc1ccc(-c2nc(Nc3ccc(CCN4CCc5cc(OC)c(OC)cc5C4)cc3)c3ccccc3n2)cc1OC | 95.1 | > 99 | 17.2 | 
4 | COc1ccc(CCN(C)CCCC(C#N)(c2ccc(OC)c(OC)c2)C(C)C)cc1OC (configuration not stated) |  |  |  | viability at 48 h, 5 µM [4]: 88.3%; Activity [5]: Toxic; inhibition [6]: inactive; inhibition [7]: Active; inhibition [8]: Active; viability at 48 h, 5 µM [9]: > 99%
5 | COc1cc2c(cc1OC)CN(CCc1ccc(Nc3nc(-c4ccc(Cl)cc4)nc4ccccc34)cc1)CC2 | > 99 | > 99 | 6 | 
6 | COc1cc2c(cc1OC)CN(CCc1ccc(Nc3nc(-c4ccccc4)nc4ccccc34)cc1)CC2 | 98.7 | > 99 | 7.7 | 
7 | CC(=O)N1CCN(c2ccc(OCC3COC(Cn4ccnc4)(c4ccc(Cl)cc4Cl)O3)cc2)CC1 (configuration not stated) [KETOCONAZOLE] |  |  |  | inhibition (INH) [10]: Dose-dependent effect
8 | COc1cc2c(cc1OC)CN(CCc1ccc(Nc3nc(-c4cccc([N+](=O)[O-])c4)nc4ccccc34)cc1)CC2 | > 99 | > 99 | 13.4 | 
9 | COc1cc2c(cc1OC)CN(CCc1ccc(Nc3nc(-c4ccccc4)nc4cc(Cl)ccc34)cc1)CC2 | > 99 | 95.3 | 8.2 | 
10 | COc1ccc(C(=O)Nc2ccccc2C(=O)Nc2ccc(CCN3CCc4cc(OC)c(OC)cc4C3)cc2)cc1OC | 97.5 | > 99 | 18.6 | inhibition [11]: Active; inhibition [12]: Active; inhibition [13]: Active; Activity [5]: Non-Toxic
11 | COc1cc2c(cc1OC)CN(CCc1ccc(Nc3nc(-c4ccc(C(C)(C)C)cc4)nc4ccccc34)cc1)CC2 | > 99 | 91.3 | 1.9 | 
12 | COc1cc2c(cc1OC)CN(CCc1ccc(Nc3nc(-c4ccc5c(c4)OCO5)nc4ccccc34)cc1)CC2 | 91.4 | 89.2 | 15.5 | 
13 | COc1cc2c(cc1OC)CN(CCc1ccc(Nc3nc(-c4cccc(C)c4)nc4ccccc34)cc1)CC2 | 92.9 | 92.1 | 8.9 | 
14 | COc1cc2c(cc1OC)CN(CCc1ccc(Nc3nc(-c4ccc([N+](=O)[O-])cc4)nc4ccccc34)cc1)CC2 | 94.7 | > 99 | 3 | 
15 | COc1cc2c(cc1OC)CN(CCc1ccc(Nc3nc(-c4ccccc4)nc4cc(OC)c(OC)cc34)cc1)CC2 | > 99 | 97.3 | 10.1 | 
16 | COc1cc2c(cc1OC)CN(CCc1ccc(Nc3nc(-c4ccc(F)cc4)nc4ccccc34)cc1)CC2 | > 99 | > 99 | 3.3 | 
17 | COc1cccc2c1C(=O)c1c(O)c3c(c(O)c1C2=O)C[C@@](O)(C(=O)CO)C[C@@H]3O[C@H]1C[C@H](N)[C@H](O)[C@H](C)O1 [DOXORUBICIN] |  |  |  | IC50 [14]: 0.62 µM; IC50 [15]: 89.8 µM; IC50 [16]: 8.65 µM; Ratio IC50 [17]: 144.8; viability at 5 µM [18]: 8.8%; viability at 5 µM [19]: 96.4%; half-life [20]: 1.6 h
18 | COc1ccc(-c2nc(Nc3ccc(CCN4CCc5cc(OC)c(OC)cc5C4)cc3)c3ccccc3n2)cc1 | > 99 | 85.2 | 7.9 | 
19 | COc1cc2c(cc1OC)CN(CCc1ccc(Nc3nc(-c4ccc(C)cc4)nc4ccccc34)cc1)CC2 | 93.4 | 94.2 | 7.5 | 
20 | COc1cc2c(cc1OC)CN(CCc1ccc(Nc3nc(-c4cccnc4)nc4ccccc34)cc1)CC2 | > 99 | 97.9 | 5.9 | 
21 | COc1cccc(-c2nc(Nc3ccc(CCN4CCc5cc(OC)c(OC)cc5C4)cc3)c3ccccc3n2)c1 | > 99 | > 99 | 14.6 | 
